# Source: PubChem (several laboratories)
# HCV core dimer = HCV core protein dimerization inhibition; inhibition, % at 5 µM; hit rate 0.33% among 300,000; TR-FRET GST/Flag-core106 dimerization, 1536-well;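 active = inhibition above the mean of all tested compounds plus 3 SD, set per screening campaign, cut at about 45% in these data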
#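 test system = GST/Flag-tagged HCV core106 proteins | probe or stimulus = Eu donor and XL665 acceptor anti-tag antibodies | times = compound-protein-antibody incubation 4 h at 22.5 °C | signal = TR-FRET, excitation 340 nm, emission 617 and 671 nm | measure = percent inhibition of core106 dimerization signal | controls = wells lacking GST-core106 and wells with excess unlabelled core106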
# ABHD5-PLIN5 inh = ABHD5-PLIN5 protein interaction inhibition. inhibition, % at 4 µM. hit rate 0.78% among 360,000. AID 602281. Split G. princeps luciferase complementation, luminescence, 4 h. Q00G26+Q8WTS1;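 active = inhibition above the mean inhibition across every tested compound plus 3 SD, cut at about 22% in these data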
# NadD block = NadD (S. aureus) enzyme inhibition; purified NadD enzyme, colorimetric absorbance read-out; inhibition, % at 20 µM; hit rate 0.78% among 360,000; in the data active = inhibition above about 26%
# rCAG binder = molecules binding r(CAG) RNA repeats. hit rate 1.3% among 370,000. r(CAG) RNA repeat, TO-PRO-1 dye displacement fluorescence. inhibition, % at 3 µM;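 active = inhibition above the plate cutoff, the mean of all test compounds on that plate plus 3 SD, cut at about 35% in these data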;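 note: higher means more dye released from RNA so lower well fluorescence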
# ABHD5-PLIN5 conf = ABHD5-PLIN5 interaction inhibition, confirmed. inhibition, % at 4 µM. hit rate 67% among 2,200. biochemical ABHD5-PLIN5 interaction, luminescence. shares compounds with ABHD5-PLIN5 inh; in the data active = inhibition above about 23%
# HNF4 split-luc = counter-screen for ABHD5-PLIN5 inhibitors: HNF4 split-luciferase; shares compounds with ABHD5-PLIN5 inh; HNF4 dimerization, luminescence, biochemical; inhibition, % at 4 µM; hit rate 77% among 2,200; AID 651674;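 active = mean inhibition across replicate wells exceeding the computed hit threshold, cut at about 13% in these data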;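 note: light from luciferase halves that rejoin when HNF4 fusion proteins dimerize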
# Target sequence (P41235 whole entry, looked up, the tested form may be a part): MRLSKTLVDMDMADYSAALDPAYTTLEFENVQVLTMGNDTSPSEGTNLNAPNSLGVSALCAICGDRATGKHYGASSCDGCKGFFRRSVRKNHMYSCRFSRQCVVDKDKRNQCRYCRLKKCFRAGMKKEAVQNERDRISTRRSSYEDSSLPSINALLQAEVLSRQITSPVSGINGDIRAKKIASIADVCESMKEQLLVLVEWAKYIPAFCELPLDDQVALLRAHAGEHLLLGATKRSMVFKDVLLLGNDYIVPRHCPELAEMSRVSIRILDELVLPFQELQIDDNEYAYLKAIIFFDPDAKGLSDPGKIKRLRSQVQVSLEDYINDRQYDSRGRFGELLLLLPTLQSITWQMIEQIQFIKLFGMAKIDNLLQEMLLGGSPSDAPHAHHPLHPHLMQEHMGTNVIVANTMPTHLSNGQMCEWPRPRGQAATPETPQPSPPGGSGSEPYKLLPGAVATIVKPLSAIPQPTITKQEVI
# A number is an active result; n = inactive; x = not tested or not shown; ! = not active in a repeat. Shown are actives, neighbours in structure and some others; about 2.6% of the full set was active somewhere.
SMILES,HCV core dimer,ABHD5-PLIN5 inh,NadD block,rCAG binder,ABHD5-PLIN5 conf,HNF4 split-luc
Cc1cc2ccccn2c1C(=O)c1ccc(N/N=C/c2ccc(C(=O)O)cc2)c([N+](=O)[O-])c1,x,n,n,n,x,x
O=C1Nc2ccccc2C1=O,n,n,n,n,x,x
Cc1cc(C)nc(NS(=O)(=O)c2ccc(NCN3C(=O)c4ccccc4C3=O)cc2)n1,x,27.4,n,n,n,n
COc1ccc(OC)c(/C=C/C(=O)c2ccc(Cl)cc2)c1,n,49.4,n,n,71.6,55.1
CCCCCn1c(=NC(=O)c2ccco2)c(C(=O)OCC)cc2c(=O)n3ccccc3nc21,n,56.2!,n,n,n,25.3
CCSC1=N/C(=C\c2ccc(-c3ccccc3[N+](=O)[O-])o2)C(=O)S1,n,n,n,n,x,x
COC(=O)c1ccc(CSc2nc3ccc(Cl)cc3[nH]2)o1,n,n,x,n,x,x
CC1(C)Cc2c(sc3c2c(=N)n(Cc2ccco2)c(=O)n3CC(=O)Nc2ccccc2)CO1,n,n,n,n,x,x
O=C(C#Cc1ccccc1)c1ccco1,n,38.9,n,n,53.6,107.2
Nc1nonc1-c1nc2ccccc2n1CC(=O)N/N=C/c1ccc(-c2ccccc2C(=O)O)o1,n,n,n,n,x,x
CCCCN(CCCNC(=O)c1ccc2c(c1)NC(=O)CN2C)c1ccccc1,x,70.1,n,n,51.5,72.0
O=C(/C=C\c1ccc(-c2ccccc2)o1)c1ccccc1,n,38,n,n,67,90
Cc1ccc(S(=O)(=O)N2CCCC(C(=O)Nc3c(C)n(C)n(-c4ccccc4)c3=O)C2)cc1C (centres undefined),x,x,x,n,x,x
C#CCOCCOCCOCCNc1nc(N2CCN(C(=O)Cn3cc(CC(C)O)nn3)CC2)nc(N2CCN(C(=O)Cn3cc(CC(C)O)nn3)CC2)n1 (centres undefined),n,n,n,n,x,x
COc1ccc(Cl)c(-c2cc(C(=O)Nc3ccccc3)[nH]n2)c1,x,n,n,n,x,x
Nc1sccc1C(=O)N1CCN(c2ccccc2)CC1,x,29.9,x,n,n,42.3
S=C1NCN(CC2CC2)CN1,x,x,x,n,x,x
O=C(/C=C/c1ccccc1)CC(=O)c1ccccc1,x,n,n,n,x,x
COC(=O)[C@]12C[C@H](CC(=O)N3CCCC3)C(=O)N(CCC3=CCCCC3)C1=C[C@H](C1CCCC1)O[C@@H]2C,x,x,x,n,x,x
CC(C)C(=O)N1CCC1(C)C(=O)NS(=O)(=O)c1cccs1 (centres undefined),x,n,n,n,x,x
Nc1cc(=O)[nH]c(SCC(=O)Nc2ccc3c(c2)CCC3)n1,n,n,n,n,x,x
C[C@@H]1OC(c2ccccc2)N(C)[C@H]2C[C@H]3c4[nH]c5cccc(-c6ccccc6)c5c4CCN3C[C@@H]12 (some centres undefined),x,x,x,n,x,x
CC1=NN(c2ccccc2)C(=O)/C1=C/C=C/c1ccccc1,n,25,n,n,98,90
O=C(C(=O)N1CCN(C(=O)c2cccs2)CC1)c1cccc(C(F)(F)F)c1,x,x,x,n,x,x
CSc1nnc(NC(=O)c2nc(S(=O)(=O)Cc3ccccc3)ncc2Cl)s1,n,23.5,n,n,68.8,41.9
SMILES,HCV core dimer,ABHD5-PLIN5 inh,NadD block,rCAG binder,ABHD5-PLIN5 conf,HNF4 split-luc
CC(=O)N1CCCN(C(=O)CN2C(=O)CC(C)(C)S(=O)(=O)c3ccccc32)CC1,x,x,x,n,x,x
CN(C)CCCNC(=O)c1ccccn1,n,n,n,n,x,x
Cc1cccc(N2CCN(C(=S)Nc3ccc4nc(N5CCN(C)CC5)cc(C)c4c3)CC2C)c1 (centres undefined),n,24.6,n,n,n,n
O=C1C(Cl)=C(N2CCCCCC2)C(=O)N1c1ccc(Cl)cc1,n,n,n,n,x,x
Cc1noc(NS(=O)(=O)c2ccc(NC(=O)/C=C/c3ccc(Cl)cc3Cl)cc2)c1C,x,n,n,n,x,x
CCn1c(Cl)c(C=O)s/c1=N\S(=O)(=O)c1ccccc1,n,48.1,n,n,70.6,105.1
O=C(NCc1n[nH]c(=S)n1-c1cccc(Cl)c1)c1ccc(S(=O)(=O)N2CCCC2)cc1,n,n,n,n,x,x
COc1cccc2sc(N(CCCN(C)C)C(=O)COc3ccc(Cl)cc3)nc12,n,28.7,n,n,23.1,n
O=C(NC(=S)Nc1cc([N+](=O)[O-])ccc1O)c1ccc2c(c1)OCO2,n,n,n,n,x,x
O=C(COc1ncnc2ccccc12)Nc1cc([N+](=O)[O-])ccc1Cl,n,n,n,n,x,x
COc1ccccc1-c1ncn(Cc2cccc(-c3ccccc3)c2)c1-c1ccco1,x,25.3,x,n,22.1,36.6
C[C@@H]1CN([C@@H](C)CO)C(=O)c2cc(Br)cnc2O[C@@H]1CN(C)Cc1ccccn1,x,x,x,n,x,x
Cc1c(C(c2cccc([N+](=O)[O-])c2O)c2c(C)n(C)n(-c3ccccc3)c2=O)c(=O)n(-c2ccccc2)n1C,n,n,n,n,x,x
CC(=O)Nc1ccc(OCc2cn(CC(=O)c3ccc(O)cc3)nn2)cc1,x,68.1,32.2,n,83.1,52.6
